The values below come from ChEMBL document CHEMBL1131193, “Selective tight binding inhibitors of trypanosomal glyceraldehyde-3-phosphate dehydrogenase via structure-based drug design” (J Med Chem, 1998).

The structures appear in SMILES notation.

Chain of Glyceraldehyde-3-phosphate dehydrogenase (P04406 whole entry): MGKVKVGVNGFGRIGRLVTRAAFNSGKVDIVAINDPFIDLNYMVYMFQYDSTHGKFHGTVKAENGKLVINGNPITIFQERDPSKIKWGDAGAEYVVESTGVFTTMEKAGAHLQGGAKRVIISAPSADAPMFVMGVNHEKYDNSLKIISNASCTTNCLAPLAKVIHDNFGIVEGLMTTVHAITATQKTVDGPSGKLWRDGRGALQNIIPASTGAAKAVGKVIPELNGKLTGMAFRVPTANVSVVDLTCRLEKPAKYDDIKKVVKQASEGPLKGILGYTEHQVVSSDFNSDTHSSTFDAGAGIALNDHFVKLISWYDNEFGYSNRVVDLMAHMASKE

Biological target in the first assay: not listed separately
Put plainly: Inhibitory activity measured for Glyceraldehyde-3-phosphate dehydrogenase (GAPDH) in Leishmania. mexicana. The essentials: (§1)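 Recombinant glycosomal GAPDH of L. mexicana, T. cruzi or T. brucei; human enzyme from erythrocytes. NADH formation followed at 340 nm, 21 °C, in 0.1 M triethanolamine-HCl pH 7.6 with DTT, NaN3, MgSO4, EDTA, 10 mM K2HPO4, 0.8 mM glyceraldehyde-3-phosphate, 0.19 mM NAD+, 5% DMSO. Reaction started with enzyme. IC50 from 0–1 min initial rates at ≥5 inhibitor levels versus DMSO control.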
By IC50 is commonly meant the concentration at which inhibition is half-maximal. Compound `Nc1ccc(CNc2ncnc3c2ncn3[C@@H]2O[C@H](CO)[C@@H](O)[C@H]2O)cc1` yielded an IC50 of 3100 µM.
The same measure, in the same setting: the figure for `OC[C@H]1O[C@@H](n2cnc3c(NC4CCCCCC4)ncnc32)[C@H](O)[C@@H]1O` is 1800 µM; for `COc1cccc(C(=O)N[C@@H]2[C@H](O)[C@@H](CO)O[C@H]2n2cnc3c(NCc4cccc(C)c4C)ncnc32)c1` it is 5.5 µM; for `Cc1cccc(CNc2ncnc3c2ncn3[C@@H]2O[C@H](CO)[C@@H](O)[C@H]2O)c1` it is 700 µM.
For `OC[C@H]1O[C@@H](n2cnc3c(NCc4ccccc4)ncnc32)[C@H](O)[C@@H]1O` [N6-BENZYLADENOSINE], inhibition was half-maximal at 4200 µM (IC50).
Still for that read-out and setting: the figure for `OC[C@H]1O[C@@H](n2cnc3c(NCc4cccc5ccccc45)ncnc32)[C@H](O)[C@@H]1O` is 150 µM; for `COc1cccc(C(=O)N[C@@H]2[C@H](O)[C@@H](CO)O[C@H]2n2cnc3c(N)ncnc32)c1` it is 800 µM; for `Nc1ncnc2c1ncn2[C@@H]1O[C@H](CO)[C@@H](O)[C@H]1NC(=O)c1cc(O)cc(O)c1` it is 650 µM.
In the case of `CCC(C)CNc1ncnc2c1ncn2C1O[C@H](CO)[C@@H](O)[C@H]1O` (some centres not stated), the IC50 was above 5400 µM.
The same measure, in the same setting: the figure for `COc1cccc(C(=O)N[C@@H]2[C@H](O)[C@@H](CO)O[C@H]2n2cnc3c(NCc4ccccc4C)ncnc32)c1` is 4 µM; for `Nc1ncnc2c1ncn2[C@@H]1O[C@H](CO)[C@@H](O)[C@H]1NC(=O)c1cc(O)c(O)c(O)c1` it is 250 µM.
Same read-out and setting: the figure for `COc1cccc(C(=O)N[C@@H]2[C@H](O)[C@@H](CO)O[C@H]2n2cnc3c(NC(=O)C(C)C)ncnc32)c1` is 1200 µM; for `COc1cccc(C(=O)N[C@@H]2[C@H](O)[C@@H](CO)O[C@H]2n2cnc3c(N)ncnc32)c1O` it is 600 µM.
The same measure, in the same setting: the figure for `Nc1ncnc2c1ncn2[C@@H]1O[C@H](CO)[C@@H](O)[C@H]1O` [ADENOSINE] is 50000 µM; for `COc1cccc(C(=O)N[C@@H]2[C@H](O)[C@@H](CO)O[C@H]2n2cnc3c(NCc4ccccc4OC)ncnc32)c1` it is 25 µM; for `OC[C@H]1O[C@@H](n2cnc3c(NC4CCCc5ccccc54)ncnc32)[C@H](O)[C@@H]1O` (some centres not stated) it is 360 µM.
Consider `OC[C@H]1O[C@@H](n2cnc3c(NC4CCCC4)ncnc32)[C@H](O)[C@@H]1O` [N6-CYCLOPENTYLADENOSINE], for which the IC50 is above 5000 µM.
In turn, `CC(C)=CCNc1ncnc2c1ncn2[C@@H]1O[C@H](CO)[C@@H](O)[C@H]1O` [RIBOPRINE] registered an IC50 above 5000 µM.
`OC[C@H]1OC(n2cnc3c(NC(c4ccccc4)c4ccccc4)ncnc32)[C@H](O)[C@@H]1O` (some centres not stated) showed an IC50 of 240 µM.
Still for that read-out and setting: the figure for `COc1cccc(C(=O)N[C@@H]2[C@H](O)[C@@H](CO)O[C@H]2n2cnc3c(NCc4ccccc4)ncnc32)c1` is 16 µM; for `CC(CO)CCNc1ncnc2c1ncn2C1O[C@H](CO)[C@@H](O)[C@H]1O` (some centres not stated) it is 3400 µM.
In turn, `Nc1ncnc2c1ncn2[C@@H]1O[C@H](CO)[C@@H](O)[C@H]1NC(=O)c1cccc(O)c1` showed a 50% inhibitory concentration (IC50) of 850 µM. Against the preceding compound, the IC50 is about 4-fold lower.
The compound `COc1cc(C(=O)N[C@@H]2[C@H](O)[C@@H](CO)O[C@H]2n2cnc3c(N)ncnc32)ccc1O` displayed an IC50 of 500 µM.
Same read-out and setting: the figure for `OCc1ccccc1Sc1ccccc1CNc1ncnc2c1ncn2C1O[C@H](CO)[C@@H](O)[C@H]1O` (some centres not stated) is 340 µM.
On to `COc1cccc(C(=O)N[C@@H]2[C@H](O)[C@@H](CO)O[C@H]2n2cnc3c(NCc4cc(C)ccc4C)ncnc32)c1`, for which the midpoint of inhibition, the IC50, lay at 25 µM.
Still for that read-out and setting: then `Cc1ccccc1CNc1ncnc2c1ncn2[C@@H]1O[C@H](CO)[C@@H](O)[C@H]1O` [METRIFUDIL], with 700 µM.

Biological target in a further assay: not listed separately
Nature of the assay: Inhibitory activity was measured for Glyceraldehyde-3-phosphate dehydrogenase (GAPDH) in Leishmania. mexicana.
Regarding `CC(C)CCNc1ncnc2c1ncn2[C@@H]1O[C@H](CO)[C@@H](O)[C@H]1O`, the IC50 worked out at 3700 µM.

Biological target in a further assay: not listed separately
Put plainly: Inhibitory activity was measured for Glyceraldehyde-3-phosphate dehydrogenase in Trypanosoma brucei. An outline of the steps:
as §1
With `COc1cccc(C(=O)N[C@@H]2[C@H](O)[C@@H](CO)O[C@H]2n2cnc3c(NCc4ccccc4C)ncnc32)c1`, the midpoint of inhibition, the IC50, lay at 30 µM.
The same measure, in the same setting: the figure for `COc1cccc(C(=O)N[C@@H]2[C@H](O)[C@@H](CO)O[C@H]2n2cnc3c(NCc4ccccc4)ncnc32)c1` is 220 µM.

Biological target in the next assay: not listed separately
Nature of the assay: Inhibitory activity was measured for Glyceraldehyde-3-phosphate dehydrogenase in Trypanosoma cruzi. The essentials: as §1
As to `COc1cccc(C(=O)N[C@@H]2[C@H](O)[C@@H](CO)O[C@H]2n2cnc3c(NCc4ccccc4C)ncnc32)c1`, the IC50 worked out at 30 µM. This counts as double-digit micromolar.
Same read-out and setting: the figure for `COc1cccc(C(=O)N[C@@H]2[C@H](O)[C@@H](CO)O[C@H]2n2cnc3c(NCc4ccccc4)ncnc32)c1` is 159 µM.

The next assay addresses Glyceraldehyde-3-phosphate dehydrogenase (Homo sapiens, UniProt P04406). Nature of the assay: Inhibitory activity was measured for Glyceraldehyde-3-phosphate dehydrogenase in human(erythrocytes). Format: cell-based. An outline of the steps:
as §1
In turn, `COc1cccc(C(=O)N[C@@H]2[C@H](O)[C@@H](CO)O[C@H]2n2cnc3c(NCc4ccccc4C)ncnc32)c1` registered an IC50 above 270 µM.
As for `COc1cccc(C(=O)N[C@@H]2[C@H](O)[C@@H](CO)O[C@H]2n2cnc3c(NCc4ccccc4)ncnc32)c1`, the IC50 was above 530 µM.

A further assay has as its system GAPDH (Leishmania mexicana). Put plainly: Inhibitory activity was measured for Glyceraldehyde-3-phosphate dehydrogenase (up to 10 mM.
With `CC(C)Nc1ncnc2c1ncn2[C@@H]1O[C@H](CO)[C@@H](O)[C@H]1O`, the IC50 result is “Not Active”.

The next assay deals with GAPDH (Leishmania mexicana). Described as above. This is another data set of the same source.
On to `CC(C)(C)Nc1ncnc2c1ncn2C1O[C@H](CO)[C@@H](O)[C@H]1O` (some centres not stated), for which the IC50 entry is “Not Active”.
`CCCCCNc1ncnc2c1ncn2[C@@H]1O[C@H](CO)[C@@H](O)[C@H]1O`: the IC50 result is “Not Active”.
As to `CCCC(C)Nc1ncnc2c1ncn2C1O[C@H](CO)[C@@H](O)[C@H]1O` (some centres not stated), the IC50 entry is “Not Active”.
